pEC50, pIC50: −log10 of the molar value. In brackets after ≈: the same amount, converted by molar mass.
Columns and labels:
[1] = tested on: Mycolicibacterium smegmatis; test: Potentiation of Cefotaxime-induced antibacterial activity against Mycobacterium smegmatis mc2 155 ATCC 700084 assessed as fold reduction in Cefotaxime MIC at 30 uM incubated for 48 hrs by alamarblue dye based broth microdilution method; type: functional
Method in brief: (§1)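 Inoculum from 48 h cultures set to 5 x 10^5 CFU/mL in 7H9 + ADC and pre-dosed with compound from DMSO stock at fixed concentration. β-lactam two-fold serially diluted from top concentration, with an antibiotic-only control series. Stationary 37 °C for 48 h, then alamarBlue for 8 h. MIC is the lowest blue (non-viable) well. Fold reduction is relative to the antibiotic-only MIC. Duplicates, at least two repeats.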

[2] = tested on: Mycolicibacterium smegmatis; test: Antibiofilm activity against Mycobacterium smegmatis mc2 155 ATCC 700084 assessed as inhibition of biofilm formation measured after 24 hrs by crystal violet reporter assay; type: functional, organism-based; conditions: MC2 155 ATCC 700084, 24 h
[3] = tested on: Mycolicibacterium smegmatis; test: Potentiation of Ceftazidime-induced antibacterial activity against Mycobacterium smegmatis mc2 155 ATCC 700084 assessed as Ceftazidime MIC at 30 uM incubated for 48 hrs by alamarblue dye based broth microdilution method (reference value: 512 ug/ml); type: functional; method in brief: as §1
[4] = tested on: Mycolicibacterium smegmatis; test: Potentiation of Cefoxitin-induced antibacterial activity against Mycobacterium smegmatis mc2 155 ATCC 700084 assessed as fold reduction in Cefoxitin MIC at 30 uM incubated for 48 hrs by alamarblue dye based broth microdilution method; type: functional; method in brief: as §1
[5] = Hemolytic activity in sheep RBC assessed as hemolysis at 200 uM measured after 1 hr by UV spectrometer analysis; type: ADME, cell-based, Ovis aries, Erythrocyte; conditions: sheep red blood cells (erythrocytes), read-out: Activity
Method in brief: (§2)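 Mechanically defibrinated sheep blood was centrifuged, and the cells were washed and resuspended in PBS three times, then diluted 10-fold. Compound was added from DMSO stock. Controls were 1% Triton X (100% lysis) and PBS (zero lysis). Samples were incubated 1 h at 37 °C with shaking at 200 rpm, then centrifuged. Supernatant was diluted 40-fold in distilled water and read at A540. Run in duplicate, repeated at least twice.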

[6] = tested on: Mycolicibacterium smegmatis; test: Potentiation of Ceftazidime-induced antibacterial activity against Mycobacterium smegmatis mc2 155 ATCC 700084 assessed as fold reduction in Ceftazidime MIC at 30 uM incubated for 48 hrs by alamarblue dye based broth microdilution method; type: functional; method in brief: as §1
[7] = tested on: Mycolicibacterium smegmatis; test: Potentiation of Ampicillin-induced antibacterial activity against Mycobacterium smegmatis mc2 155 ATCC 700084 assessed as fold reduction in Ampicillin MIC at 30 uM incubated for 48 hrs by alamarblue dye based broth microdilution method; type: functional; method in brief: as §1
[8] = tested on: Mycolicibacterium smegmatis; test: Potentiation of Oxacillin-induced antibacterial activity against Mycobacterium smegmatis mc2 155 ATCC 700084 assessed as Oxacillin MIC at 30 uM incubated for 48 hrs by alamarblue dye based broth microdilution method (Rvb =512 ug/ml); type: functional; method in brief: as §1
[9] = tested on: Mycolicibacterium smegmatis; test: Potentiation of oxacillin-induced antibacterial activity against Mycobacterium smegmatis mc2 155 ATCC 700084 assessed as fold reduction in oxacillin MIC at 30 uM incubated for 48 hrs by alamarblue dye based broth microdilution method; type: functional; method in brief: as §1
[10] = tested on: Mycolicibacterium smegmatis; test: Potentiation of Ampicillin-induced antibacterial activity against Mycobacterium smegmatis mc2 155 ATCC 700084 assessed as Ampicillin MIC at 30 uM incubated for 48 hrs by alamarblue dye based broth microdilution method (reference value: 128 ug/ml); type: functional; method in brief: as §1
[11] = tested on: Mycolicibacterium smegmatis; test: Potentiation of Cefotaxime-induced antibacterial activity against Mycobacterium smegmatis mc2 155 ATCC 700084 assessed as Cefotaxime MIC at 30 uM incubated for 48 hrs by alamarblue dye based broth microdilution method (reference value: 128 ug/ml); type: functional; method in brief: as §1
[12] = tested on: Mycolicibacterium smegmatis; test: Potentiation of Cefoxitin-induced antibacterial activity against Mycobacterium smegmatis mc2 155 ATCC 700084 assessed as Cefoxitin MIC at 30 uM incubated for 48 hrs by alamarblue dye based broth microdilution method (reference value: 16 ug/ml); type: functional; method in brief: as §1
[13] = Hemolytic activity in sheep RBC assessed as hemolysis at 500 uM measured after 1 hr by UV spectrometer analysis; type: ADME, cell-based, Ovis aries, Erythrocyte; conditions: sheep red blood cells (erythrocytes), read-out: Activity; method in brief: as §2
[14] = tested on: Mycolicibacterium smegmatis; test: Antibacterial activity against Mycobacterium smegmatis mc2 155 ATCC 700084 assessed as inhibition of bacterial growth incubated for 48 hrs by alamarblue dye based broth microdilution method; type: functional
Method in brief: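 Inoculum from 48 h cultures set to 5 x 10^5 CFU/mL in 7H9 + ADC. Compound in DMSO two-fold serially diluted from 200 µM top concentration. Stationary 37 °C for 48 h, then alamarBlue for 8 h at 37 °C. MIC is the lowest concentration with no viable bacteria (blue, not pink). Duplicate wells, at least two independent repeats.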

[15] = tested on: Mycolicibacterium smegmatis; test: Antibiofilm activity against Mycobacterium smegmatis mc2 155 ATCC 700084 assessed as dispersion of preformed biofilms measured after 24 hrs by crystal violet reporter assay; type: functional, organism-based; conditions: MC2 155 ATCC 700084, 24 h
Method in brief: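 Cultures (48 h) diluted to 0.01 in M9 minimal salts with glucose, MgSO4 and CaCl2 in PVC plates. Biofilm grown stationary at 37 °C for 48 h, washed, then fresh medium with compound added for 24 h at 37 °C. Stained with 0.1% crystal violet 30 min, solubilised in 95% ethanol, OD540 read. Media blanks subtracted. Dispersion calculated against untreated biofilm wells. At least three repeats.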

## Nc1nc(-c2c[nH]c3cc(Br)ccc23)c[nH]1
[1]
  fold change (FC): 0
[2]
  pIC50: 5.12
[3]
  MIC: 128 µg/mL
[4]
  fold change (FC): 0
[5]
  hemolysis at 1 h, 200 µM: 7%
[6]
  fold change (FC): 4
[7]
  fold change (FC): 0
[8]
  MIC: 512 µg/mL
[9]
  fold change (FC): 0
[10]
  MIC: 128 µg/mL
[11]
  MIC: 128 µg/mL
[12]
  MIC: 16 µg/mL
[13]
  hemolysis at 1 h, 500 µM: 14%
[14]
  MIC: 100 µM (≈ 27.7 µg/mL)
[15]
  pEC50: 4.55

— ChEMBL document CHEMBL4699393, “Meridianin D analogues possess antibiofilm activity against Mycobacterium smegmatis” (RSC Med Chem, 2020)
